The source made the active and inactive calls. The calls are words filed in the database; no cut-off is given here.
Legend:
[1] = Half life of the compound in phosphate buffered saline at pH 7.4 by 1H NMR spectroscopic analysis; type: physicochemical
Procedure, shortened: (§1)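 Half-life followed by ¹H NMR spectroscopy in phosphate buffers at pH 7.4 or 5.5.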

[2] = Half life in human plasma; type: ADME, cell-free
[3] = Antiproliferative activity against MGMT-expressing human U373M cells assessed as inhibition of cell growth measured after […] by MTT assay; type: functional
Procedure, shortened: (§2)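 Cells seeded at 6.5×10^2/well, left overnight, then exposed to vehicle or agent (n = 4-8; final 0.5–1000 μM; DMSO stocks of 50 or 10 mM diluted in medium). MTT read at time of addition and after 6 days at 37 °C, 5% CO₂. MTT 0.4 mg/mL for 4 h, formazan taken up in DMSO, A550. GI50 from non-linear regression; mean ± SD of >3 experiments.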

U373V [4] = test: Induction of cell cycle arrest in human U373V cells assessed as accumulation of cells at G2/M phase at 100 uM measured after 120 hrs by propidium iodide staining based flow cytometry; type: functional
[5] = Apparent elimination half life in human
[6] = Permeability of the compound assessed as drug recovery measured after 6 hrs by PAMPA assay; type: ADME; settings: read-out: Drug recovery
Procedure, shortened: (§3)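 PAMPA passive-diffusion assay run as contract research under the provider's protocols, with control compounds. After 6 h incubation, permeability (Pe) and percentage recovery determined.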

[7] = Apparent elimination half life in human plasma
[8] = Intrinsic clearance in human liver microsomes in absence of NADPH; type: ADME, Microsome; settings: read-out: CLH
HCT-116 [9] = test: Induction of cell cycle arrest in MMR-deficient human HCT-116 cells at 100 uM measured after 120 hrs by propidium iodide staining based flow cytometry; type: functional
HCT-116 [10] = test: Antiproliferative activity against MMR-deficient human HCT-116 cells assessed as inhibition of cell growth measured after […] by MTT assay; type: functional; procedure, shortened: as §2
[11] = Half life of the compound in phosphate buffered saline at pH 6.8 by LC-MS analysis; type: physicochemical
Procedure, shortened: (§4)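 Half-life in phosphate buffers at pH 5, 6.8 or 7.4 followed by LC-MS; mean of two independent experiments.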

[12] = Intrinsic clearance in human liver microsomes in presence of NADPH; type: ADME, Microsome; settings: read-out: CLH
U373M [13] = test: Induction of cell cycle arrest in MGMT-expressing human U373M cells at 100 uM measured after 120 hrs by propidium iodide staining based flow cytometry; type: functional
[14] = Induction of cell cycle arrest in human U373V cells assessed as accumulation of cells at pre-G1 phase at 100 uM measured after 120 hrs by propidium iodide staining based flow cytometry (reference value: 1%); type: functional
[15] = Permeability of the compound measured after 6 hrs by PAMPA assay; type: ADME; settings: read-out: permeability; procedure, shortened: as §3
[16] = Half life in rat plasma; type: ADME, cell-free
[17] = Intrinsic clearance in rat liver microsomes in absence of NADPH; type: ADME, Microsome; settings: read-out: CLH
[18] = Half life of the compound in phosphate buffered saline at pH 7.4 by LC-MS analysis; type: physicochemical; procedure, shortened: as §4
[19] = Antiproliferative activity against human U373V cells assessed as inhibition of cell growth measured […] by MTT assay; type: functional; procedure, shortened: as §2
[20] = Intrinsic clearance in rat liver microsomes in presence of NADPH; type: ADME, Microsome; settings: read-out: CLH
[21] = Half life in human liver microsomes in absence of NADPH; type: ADME, Microsome
[22] = Half life of the compound in phosphate buffered saline at pH 5 by LC-MS analysis; type: physicochemical; procedure, shortened: as §4
[23] = Half life in rat liver microsomes in presence of NADPH; type: ADME, Microsome
[24] = Half life of the compound in phosphate buffered saline at pH 5.5 by 1H NMR spectroscopic analysis; type: physicochemical; procedure, shortened: as §1
[25] = Ratio of permeability across dog MDCK cells transfected with MDR1 to permeability across wild type dog MDCK cells; type: ADME, cell-based, Canis lupus familiaris
[26] = Half life in human liver microsomes in presence of NADPH; type: ADME, Microsome
[27] = Half life in rat liver microsomes in absence of NADPH; type: ADME, Microsome
[28] = Selectivity ratio of GI50 for cytotoxicity against human MRC5 cells to GI50 for antiproliferative activity against MMR-deficient human HCT-116 cells; type: toxicity, cell-based; settings: MRC5 cells versus MMR-deficient HCT-116 cells, read-out: RatioGI50
U373V [29] = test: Inhibition of cell colony formation in human U373V cells at 20 to 50 uM incubated for 24 hrs followed by drug removal and incubation in medium for 14 days; type: functional, cell-based; settings: dose 20-50 µM
Procedure, shortened: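 Clonogenic survival: exponentially growing cells seeded in triplicate at 400 cells/well, attached overnight, then exposed for 24 h to 0, 2, 20 or 50 μM agent. Medium then replaced with drug-free medium for 14 days, or until control colonies held ≥50 cells. Colonies fixed in cold methanol, stained with 0.5% methylene blue, counted, and expressed relative to control. 2–3 experiments.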

[30] = Drug metabolism in phosphate buffered saline assessed as half life of 5-(3-(prop-2-yn-1-yl)triaz-2-en-1-yl)-1H-imidazole-4-carboxamide at pH 7.4 by 1HNMR spectroscopy; type: ADME; settings: buffer
[31] = Drug metabolism in phosphate buffered saline assessed as Tmax of 5-(3-(prop-2-yn-1-yl)triaz-2-en-1-yl)-1H-imidazole-4-carboxamide at pH 7.4 by 1HNMR spectroscopy; type: ADME; settings: buffer
U373M [32] = test: Induction of cell cycle arrest in MGMT-expressing human U373M cells assessed as accumulation of cells at sub-G1 phase at 100 uM measured after 120 hrs by propidium iodide staining based flow cytometry; type: functional
U373V [33] = test: Induction of cell cycle arrest in human U373V cells assessed as accumulation of cells at sub-G1 phase at 100 uM measured after 120 hrs by propidium iodide staining based flow cytometry; type: functional
[34] = Induction of cell cycle arrest in MGMT-expressing human U373M cells assessed as accumulation of cells at G2/M phase at 100 uM measured after 120 hrs by propidium iodide staining based flow cytometry (Rvb ~ 15%); type: functional
HCT-116 [35] = test: Induction of cell cycle arrest in MMR-deficient human HCT-116 cells assessed as accumulation of cells at sub-G1 phase at 100 uM measured after 120 hrs by propidium iodide staining based flow cytometry (Rvb ~5%); type: functional
HCT-116 [36] = test: Induction of cell cycle arrest in MMR-deficient human HCT-116 cells assessed as loss of cell cycle integrity at 100 uM measured after 120 hrs by propidium iodide staining based flow cytometry; type: functional
U373V [37] = test: Induction of cell cycle arrest in human U373V cells assessed as accumulation of cells at S phase at 100 uM measured after 120 hrs by propidium iodide staining based flow cytometry; type: functional
U373M [38] = test: Induction of cell cycle arrest in MGMT-expressing human U373M cells assessed as accumulation of cells at S phase at 100 uM measured after 120 hrs by propidium iodide staining based flow cytometry; type: functional

Cn1nnc2c(C(N)=O)ncn2c1=O [TEMOZOLOMIDE]
half-life [1]: 1.53 h | half-life [2]: 0.33 h | GI50 [3]: 302 µM | Activity (U373V [4]): Active | half-life [5]: 1.8 h | recovery at 6 h [6]: 65.3% | t1/2 [7]: 0.25 h | microsomal CLint [8]: 23 µL/min/mg | Activity (HCT-116 [9]): inactive | GI50 (HCT-116 [10]): 291 µM | half-life [11]: 4.02 h | microsomal CLint [12]: 27.3 µL/min/mg | Activity (U373M [13]): inactive | Activity [14]: 9% | Papp at 6 h [15]: 0.63 ×10⁻⁶ cm/s | half-life [16]: 0.298 h | microsomal CLint [17]: < 1 µL/min/mg | half-life [18]: 2.47 h | GI50 [19]: 51.9 µM | microsomal CLint [20]: < 1 µL/min/mg | half-life [21]: 1 h | half-life [22]: > 8 h | half-life [23]: > 8 h | half-life [24]: > 100 h | Ratio [25]: 3.21 | half-life [26]: 0.848 h | half-life [27]: > 8 h | selectivity ratio [28]: 1.4 | inhibition (U373V [29]): Active

C#CCn1nnc2c(C(N)=O)ncn2c1=O
half-life [1]: 0.817 h | half-life [2]: 0.242 h | GI50 [3]: 26.6 µM | Activity (U373V [4]): Active | t1/2 [30]: 4.5 h | Tmax [31]: 2 h | recovery at 6 h [6]: 6.9% | Activity (U373M [32]): Active | Activity (U373V [33]): Active | microsomal CLint [8]: 25.2 µL/min/mg | Activity [34]: 33% | Activity (HCT-116 [35]): 96% | GI50 (HCT-116 [10]): 28.1 µM | half-life [11]: 3.86 h | Activity (HCT-116 [36]): Active | microsomal CLint [12]: 18.1 µL/min/mg | Papp at 6 h [15]: 1.38 ×10⁻⁶ cm/s | half-life [16]: 0.432 h | microsomal CLint [17]: 29.2 µL/min/mg | half-life [18]: 1.92 h | GI50 [19]: 30 µM | microsomal CLint [20]: 35.5 µL/min/mg | half-life [21]: 0.918 h | half-life [22]: > 8 h | half-life [23]: 0.655 h | Activity (U373V [37]): Active | Activity (U373M [38]): Active | Ratio [25]: 0.93 | half-life [26]: 1.3 h | half-life [27]: 0.812 h
